Experiments:
Assay type in all cases: functional
[1] = system: Bacteroides ovatus; assay: Antimicrobial activity against Bacteroides ovatus under anaerobic conditions after 44 hrs by CLSI-M11-47 protocol based agar dilution method
Procedure, shortened: (§1)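 Reference agar dilution per CLSI M11-A7 with plates made on test day. Clinical isolates were stored at −70°C in 20% skim milk, subcultured twice, and 48-h cell paste was suspended in brucella broth to 0.5 McFarland. About 10^5 CFU/spot was applied with a Steers replicator. Plates were incubated 44 h at 37°C anaerobically. MIC was the lowest concentration giving complete inhibition or marked growth reduction versus the drug-free control.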

[2] = system: Phocaeicola vulgatus; assay: Antimicrobial activity against Bacteroides vulgatus under anaerobic conditions after 44 hrs by CLSI-M11-47 protocol based agar dilution method; procedure, shortened: as §1
[3] = system: Prevotella intermedia; assay: Antimicrobial activity against Prevotella intermedia under anaerobic conditions after 44 hrs by CLSI-M11-47 protocol based agar dilution method
Procedure, shortened: (§2)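 Clinical isolates were stored at −70°C in 20% skim milk and identified phenotypically or by partial 16S rRNA sequencing. Each strain was subcultured twice from frozen stock. Cell paste from 48-h cultures was suspended in brucella broth to a 0.5 McFarland standard. About 10^5 CFU per spot were applied by Steers replicator to agar dilution plates prepared on the day of testing. Plates were incubated 44 h at 37°C in an anaerobic chamber. MIC was taken as the lowest concentration giving complete inhibition or marked reduction of growth versus the drug-free control.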

[4] = system: Prevotella disiens; assay: Antimicrobial activity against Prevotella disiens under anaerobic conditions after 44 hrs by CLSI-M11-47 protocol based agar dilution method; procedure, shortened: as §2
[5] = system: Prevotella tannerae; assay: Antimicrobial activity against Prevotella tannerae under anaerobic conditions after 44 hrs by CLSI-M11-47 protocol based agar dilution method; conditions: Alloprevotella tannerae; procedure, shortened: as §2
[6] = system: Porphyromonas asaccharolytica; assay: Antimicrobial activity against Porphyromonas asaccharolyticus under anaerobic conditions after 44 hrs by CLSI-M11-47 protocol based agar dilution method; procedure, shortened: as §2
[7] = system: Fusobacterium nucleatum; assay: Antimicrobial activity against Fusobacterium nucleatum under anaerobic conditions after 44 hrs by CLSI-M11-47 protocol based agar dilution method; procedure, shortened: as §2
[8] = system: Fusobacterium necrophorum; assay: Antimicrobial activity against Fusobacterium necrophorum under anaerobic conditions after 44 hrs by CLSI-M11-47 protocol based agar dilution method; procedure, shortened: as §1
[9] = system: Veillonella; assay: Antimicrobial activity against Veillonella spp. under anaerobic conditions after 44 hrs by CLSI-M11-47 protocol based agar dilution method; procedure, shortened: as §2
[10] = system: Anaerococcus prevotii; assay: Antimicrobial activity against Anaerococcus prevotii under anaerobic conditions after 44 hrs by CLSI-M11-47 protocol based agar dilution method; procedure, shortened: as §1
[11] = system: Finegoldia magna; assay: Antimicrobial activity against Finegoldia magna under anaerobic conditions after 44 hrs by CLSI-M11-47 protocol based agar dilution method; procedure, shortened: as §1
[12] = system: Peptoniphilus asaccharolyticus; assay: Antimicrobial activity against Peptoniphilus asaccharolyticus under anaerobic conditions after 44 hrs by CLSI-M11-47 protocol based agar dilution method; procedure, shortened: as §2
[13] = system: Peptostreptococcus anaerobius; assay: Antimicrobial activity against Peptostreptococcus anaerobius under anaerobic conditions after 44 hrs by CLSI-M11-47 protocol based agar dilution method; procedure, shortened: as §2
[14] = system: Peptostreptococcus stomatis; assay: Antimicrobial activity against Peptostreptococcus stomatis under anaerobic conditions after 44 hrs by CLSI-M11-47 protocol based agar dilution method; procedure, shortened: as §2
[15] = system: Anaerococcus lactolyticus; assay: Antimicrobial activity against Anaerococcus lactolyticus under anaerobic conditions after 44 hrs by CLSI-M11-47 protocol based agar dilution method; procedure, shortened: as §1
[16] = system: Gemella morbillorum; assay: Antimicrobial activity against Gemella morbillorum under anaerobic conditions after 44 hrs by CLSI-M11-47 protocol based agar dilution method; procedure, shortened: as §2
[17] = system: Peptoniphilus harei; assay: Antimicrobial activity against Peptoniphilus harei under anaerobic conditions after 44 hrs by CLSI-M11-47 protocol based agar dilution method; procedure, shortened: as §2
[18] = system: Actinomyces israelii; assay: Antimicrobial activity against Actinomyces israelii under anaerobic conditions after 44 hrs by CLSI-M11-47 protocol based agar dilution method; procedure, shortened: as §1
[19] = system: Schaalia meyeri; assay: Antimicrobial activity against Actinomyces meyeri under anaerobic conditions after 44 hrs by CLSI-M11-47 protocol based agar dilution method; procedure, shortened: as §1
[20] = system: Schaalia odontolytica; assay: Antimicrobial activity against Actinomyces odontolyticus under anaerobic conditions after 44 hrs by CLSI-M11-47 protocol based agar dilution method; procedure, shortened: as §1
[21] = system: Cutibacterium acnes; assay: Antimicrobial activity against Propionibacterium acnes under anaerobic conditions after 44 hrs by CLSI-M11-47 protocol based agar dilution method; procedure, shortened: as §2
[22] = system: Eggerthella lenta; assay: Antimicrobial activity against Eggerthella lenta under anaerobic conditions after 44 hrs by CLSI-M11-47 protocol based agar dilution method; procedure, shortened: as §1
[23] = system: Collinsella aerofaciens; assay: Antimicrobial activity against Colinsella aerofaciens under anaerobic conditions after 44 hrs by CLSI-M11-47 protocol based agar dilution method; procedure, shortened: as §1
[24] = system: Eubacterium contortum; assay: Antimicrobial activity against Eubacterium contortum under anaerobic conditions after 44 hrs by CLSI-M11-47 protocol based agar dilution method; conditions: Faecalicatena contorta; procedure, shortened: as §1
[25] = system: Mogibacterium timidum; assay: Antimicrobial activity against Mogibacterium timidum under anaerobic conditions after 44 hrs by CLSI-M11-47 protocol based agar dilution method; procedure, shortened: as §2
[26] = system: Lacticaseibacillus rhamnosus; assay: Antimicrobial activity against Lactobacillus rhamnosus under anaerobic conditions after 44 hrs by CLSI-M11-47 protocol based agar dilution method; procedure, shortened: as §2
[27] = system: [Clostridium] innocuum; assay: Antimicrobial activity against Clostridium […] under anaerobic conditions after 44 hrs by CLSI-M11-47 protocol based agar dilution method; procedure, shortened: as §1
[28] = system: Enterocloster clostridioformis; assay: Antimicrobial activity against Clostridium clostridioforme under anaerobic conditions after 44 hrs by CLSI-M11-47 protocol based agar dilution method; procedure, shortened: as §1
[29] = system: Clostridium cadaveris; assay: Antimicrobial activity against Clostridium cadaveris under anaerobic conditions after 44 hrs by CLSI-M11-47 protocol based agar dilution method; procedure, shortened: as §1
[30] = system: Clostridium hylemonae; assay: Antimicrobial activity against Clostridium hylemonae under anaerobic conditions after 44 hrs by CLSI-M11-47 protocol based agar dilution method; procedure, shortened: as §1
[31] = system: Clostridium paraputrificum; assay: Antimicrobial activity against Clostridium paraputrificum under anaerobic conditions after 44 hrs by CLSI-M11-47 protocol based agar dilution method; procedure, shortened: as §1
[32] = system: Eubacterium limosum; assay: Antimicrobial activity against Eubacterium limosum under anaerobic conditions after 44 hrs by CLSI-M11-47 protocol based agar dilution method; procedure, shortened: as §1

CCC[C@@H]1C[C@@H](C(=O)N[C@@H]([C@H]2O[C@H](SC)[C@H](O)[C@@H](O)[C@H]2O)[C@H](C)Cl)N(C)C1 [CLINDAMYCIN]
0.25 µg/mL: MIC90 [13] | MIC90 [14]
128 µg/mL: MIC90 [4] | MIC90 [5] | MIC90 [9] | MIC90 [10] | MIC90 [18] | MIC90 [19] | MIC90 [20] | MIC90 [29] | MIC90 [30] | MIC90 [31]
2 µg/mL: MIC50 [11] | MIC90 [22] | MIC90 [23] | MIC90 [24] | MIC90 [25] | MIC90 [26] | MIC90 [28] | MIC50 [29] | MIC50 [30] | MIC50 [31] | MIC90 [32]
16 µg/mL: MIC90 [3]
4 µg/mL: MIC50 [1] | MIC50 [2]
0.5 µg/mL: MIC50 [10] | MIC50 [22] | MIC50 [27] | MIC50 [28]
0.125 µg/mL: MIC50 [9] | MIC50 [12] | MIC50 [15] | MIC50 [16] | MIC50 [17] | MIC50 [21] | MIC90 [21]
64 µg/mL: MIC90 [15] | MIC90 [16] | MIC90 [17]
> 128 µg/mL: MIC90 [1] | MIC90 [2] | MIC90 [6] | MIC90 [11] | MIC90 [12] | MIC90 [27]
≤ 0.03 µg/mL: MIC50 [3] | MIC50 [4] | MIC50 [5] | MIC50 [6] | MIC50 [8] | MIC50 [13] | MIC50 [14]
0.06 µg/mL: MIC50 [7] | MIC90 [7] | MIC90 [8] | MIC50 [18] | MIC50 [19] | MIC50 [20] | MIC50 [23] | MIC50 [24] | MIC50 [25] | MIC50 [32]
1 µg/mL: MIC50 [26]

Cc1ncc([N+](=O)[O-])n1CCO [METRONIDAZOLE]
0.5 µg/mL: MIC50 [4] | MIC50 [5] | MIC50 [11] | MIC50 [13] | MIC50 [14] | MIC50 [23] | MIC50 [24] | MIC50 [25] | MIC50 [29] | MIC50 [30] | MIC50 [31] | MIC50 [32]
0.25 µg/mL: MIC50 [3] | MIC90 [7] | MIC90 [8] | MIC90 [28]
8 µg/mL: MIC90 [9]
0.125 µg/mL: MIC90 [6] | MIC50 [8]
≤ 0.03 µg/mL: MIC50 [7]
4 µg/mL: MIC90 [15] | MIC90 [16] | MIC90 [17] | MIC90 [27] | MIC90 [29] | MIC90 [30] | MIC90 [31]
> 64 µg/mL: MIC50 [26] | MIC90 [26]
1 µg/mL: MIC50 [1] | MIC50 [2] | MIC90 [3] | MIC50 [10] | MIC90 [11] | MIC50 [12] | MIC90 [12] | MIC90 [13] | MIC90 [14] | MIC50 [15] | MIC50 [16] | MIC50 [17] | MIC50 [22] | MIC90 [22] | MIC90 [23] | MIC90 [24] | MIC90 [25] | MIC50 [27] | MIC90 [32]
> 32 µg/mL: MIC50 [18] | MIC90 [18] | MIC50 [19] | MIC90 [19] | MIC50 [20] | MIC90 [20] | MIC50 [21] | MIC90 [21]
2 µg/mL: MIC90 [1] | MIC90 [2] | MIC90 [4] | MIC90 [5] | MIC50 [9] | MIC90 [10]
0.06 µg/mL: MIC50 [6] | MIC50 [28]

From ChEMBL document CHEMBL1255409, “In vitro activity of ceftaroline against 623 diverse strains of anaerobic bacteria” (2010)
